≈ marks a conversion by molar mass, not a printed value. Calls of active or inactive are those of the source. No cut-off for these calls is given here.
Experiments:
[1] = Inhibition of Staphylococcus aureus MurD after 30 mins by HPLC analysis
Procedure, shortened: (§1)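 Radioactivity-based ligase assay on E. coli or S. aureus MurD or MurE, run with Tween-20 detergent present to prevent nonspecific inhibition by compound aggregates; IC50 values reported.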

[2] = tested on: Staphylococcus aureus; experiment: Antimicrobial activity against Staphylococcus aureus ATCC 29213 after 18 to 24 hrs by macrodilution method; format: functional
[3] = tested on: HepG2; experiment: Cytotoxicity against human HepG2 cells up to 200 uM after 24 hrs by MTT assay; format: cell-based; conditions: hepg2, 24 h
[4] = tested on: Escherichia coli; experiment: Antimicrobial activity against Escherichia coli ATCC 25922 after 18 to 24 hrs by macrodilution method; format: functional
[5] = Inhibition of Escherichia coli MurE after 30 mins by HPLC analysis; procedure, shortened: as §1
[6] = tested on: Staphylococcus aureus; experiment: Antimicrobial activity against methicillin-resistant Staphylococcus aureus ATCC 43300 after 18 to 24 hrs by macrodilution method; format: functional
[7] = tested on: Enterococcus faecalis; experiment: Antimicrobial activity against Enterococcus faecalis ATCC 29212 after 18 to 24 hrs by macrodilution method; format: functional
[8] = tested on: Pseudomonas aeruginosa; experiment: Antimicrobial activity against Pseudomonas aeruginosa ATCC 27853 after 18 to 24 hrs by macrodilution method; format: functional
[9] = Inhibition of Escherichia coli MurD after 30 mins by HPLC analysis; procedure, shortened: as §1
[10] = Inhibition of Staphylococcus aureus MurE after 30 mins by HPLC analysis; procedure, shortened: as §1
[11] = tested on: Escherichia coli; experiment: Inhibition of Escherichia coli MurE assessed as residual activity at 500 uM after 30 mins by HPLC analysis
Procedure, shortened: (§2)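 Radioactivity-based ligase assay with Tween-20 detergent present to prevent aggregate-driven inhibition; residual enzyme activity measured with compound at a single fixed concentration of 200 μM or 500 μM.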

[12] = tested on: Staphylococcus aureus; experiment: Inhibition of Staphylococcus aureus MurE assessed as residual activity at 500 uM after 30 mins by HPLC analysis
[13] = tested on: Escherichia coli; experiment: Inhibition of Escherichia coli MurE assessed as residual activity at 200 uM after 30 mins by HPLC analysis; procedure, shortened: as §2
[14] = tested on: Staphylococcus aureus; experiment: Inhibition of Staphylococcus aureus MurE at 200 uM after 30 mins by HPLC analysis; procedure, shortened: as §2

Row | Compound | IC50 [1] [µM] | MIC [2] [µg/mL] | Activity [3] | MIC [4] [µg/mL] | IC50 [5] [µM] | MIC [6] [µg/mL] | MIC [7] [µg/mL] | MIC [8] [µg/mL] | IC50 [9] [µM] | IC50 [10] [µM] | Activity [11] [%] | Activity [12] [%] | Activity [13] [%] | inhibition [14]
1 | O=C(O)CC[C@@H](NC(=O)c1cccc(NCc2ccc(/C=C3\SC(=S)NC3=O)cc2)c1)C(=O)O | 6.4 | 8 (≈ 16 µM) | Non-toxic | > 128 | 180 | 8 (≈ 16 µM) | 64 (≈ 128 µM) | > 128 | 8.2 | 17 |  |  |  | 
2 | O=C(O)CC[C@@H](NC(=O)c1cccc(CNc2ccc(/C=C3\SC(=O)NC3=O)cc2)c1)C(=O)O |  |  |  |  |  |  |  |  | 35 |  | 64 | 64 |  | 
3 | O=C(O)CC[C@@H](NC(=O)c1cccc(NCc2ccc(/C=C3\SC(=O)NC3=O)cc2)c1)C(=O)O | 100 | > 128 |  | > 128 | 200 | > 128 | > 128 | > 128 | 36 | > 200 |  |  | 51 | inactive

Source: ChEMBL document CHEMBL2150983, “Dual Inhibitor of MurD and MurE Ligases from Escherichia coli and Staphylococcus aureus” (ACS Med Chem Lett, 2012)
